According to ChEMBL document CHEMBL1137074, “Novel N-arylpyrazolo[3,2-c]-based ligands for the glucocorticoid receptor: receptor binding and in vivo activity” (J Med Chem, 2004):
pEC50, pIC50: −log10 of the molar value.

Legend:
Glucocorticoid receptor [1] = target: T1, Glucocorticoid receptor (Homo sapiens, UniProt P04150); experiment: Compound was tested for inhibitory activity towards human glucocorticoid receptor
T1 sequence (P04150 whole entry): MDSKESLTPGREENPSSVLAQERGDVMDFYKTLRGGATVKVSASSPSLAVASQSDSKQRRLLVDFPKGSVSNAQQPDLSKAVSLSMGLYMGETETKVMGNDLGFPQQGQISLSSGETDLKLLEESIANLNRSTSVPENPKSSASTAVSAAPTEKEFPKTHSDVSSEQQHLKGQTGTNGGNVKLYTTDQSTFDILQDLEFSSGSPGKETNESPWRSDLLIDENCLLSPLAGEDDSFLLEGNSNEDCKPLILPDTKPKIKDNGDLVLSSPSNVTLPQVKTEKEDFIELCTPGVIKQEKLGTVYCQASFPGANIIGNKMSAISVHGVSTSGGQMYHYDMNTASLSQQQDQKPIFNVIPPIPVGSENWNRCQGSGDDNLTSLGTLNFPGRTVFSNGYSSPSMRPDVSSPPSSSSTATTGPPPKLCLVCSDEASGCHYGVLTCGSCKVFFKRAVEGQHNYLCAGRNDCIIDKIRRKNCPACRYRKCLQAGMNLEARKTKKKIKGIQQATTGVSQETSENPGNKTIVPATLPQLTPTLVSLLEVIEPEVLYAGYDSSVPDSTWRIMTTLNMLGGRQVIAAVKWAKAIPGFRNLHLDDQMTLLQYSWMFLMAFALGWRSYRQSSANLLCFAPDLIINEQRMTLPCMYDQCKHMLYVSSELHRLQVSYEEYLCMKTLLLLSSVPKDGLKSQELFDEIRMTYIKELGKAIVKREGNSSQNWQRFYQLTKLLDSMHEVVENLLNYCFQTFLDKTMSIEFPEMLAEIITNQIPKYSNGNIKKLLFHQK

Glucocorticoid receptor [2] = target: T1, Glucocorticoid receptor; experiment: Ability to induce human IL-6 assay in A549 lung carcinoma cell line.; type: functional, cell-based
Mus musculus = experiment: Ability to induce mouse macrophage IL-6 assay in peritoneal exudate cells harvested by […] from C57BI/6 mice.; type: functional, cell-based
Procedure, shortened: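 Thioglycolate-elicited peritoneal exudate cells from C57Bl/6 mice, harvested day 3 in PBS/heparin, washed and resuspended at 5.6×10^5 cells/mL in RPMI 1640 with 10% heat-inactivated FCS. Compound (typically 3 μM final) preincubated 1 h at 37 °C, 5% CO2, then LPS or TNF added, 24 h. Supernatant IL-6 read; duplicate wells, three experiments.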

Progesterone receptor = target: T2, Progesterone receptor (Homo sapiens, UniProt P06401); experiment: Binding affinity towards human progesterone receptor
T2 sequence (P06401 whole entry): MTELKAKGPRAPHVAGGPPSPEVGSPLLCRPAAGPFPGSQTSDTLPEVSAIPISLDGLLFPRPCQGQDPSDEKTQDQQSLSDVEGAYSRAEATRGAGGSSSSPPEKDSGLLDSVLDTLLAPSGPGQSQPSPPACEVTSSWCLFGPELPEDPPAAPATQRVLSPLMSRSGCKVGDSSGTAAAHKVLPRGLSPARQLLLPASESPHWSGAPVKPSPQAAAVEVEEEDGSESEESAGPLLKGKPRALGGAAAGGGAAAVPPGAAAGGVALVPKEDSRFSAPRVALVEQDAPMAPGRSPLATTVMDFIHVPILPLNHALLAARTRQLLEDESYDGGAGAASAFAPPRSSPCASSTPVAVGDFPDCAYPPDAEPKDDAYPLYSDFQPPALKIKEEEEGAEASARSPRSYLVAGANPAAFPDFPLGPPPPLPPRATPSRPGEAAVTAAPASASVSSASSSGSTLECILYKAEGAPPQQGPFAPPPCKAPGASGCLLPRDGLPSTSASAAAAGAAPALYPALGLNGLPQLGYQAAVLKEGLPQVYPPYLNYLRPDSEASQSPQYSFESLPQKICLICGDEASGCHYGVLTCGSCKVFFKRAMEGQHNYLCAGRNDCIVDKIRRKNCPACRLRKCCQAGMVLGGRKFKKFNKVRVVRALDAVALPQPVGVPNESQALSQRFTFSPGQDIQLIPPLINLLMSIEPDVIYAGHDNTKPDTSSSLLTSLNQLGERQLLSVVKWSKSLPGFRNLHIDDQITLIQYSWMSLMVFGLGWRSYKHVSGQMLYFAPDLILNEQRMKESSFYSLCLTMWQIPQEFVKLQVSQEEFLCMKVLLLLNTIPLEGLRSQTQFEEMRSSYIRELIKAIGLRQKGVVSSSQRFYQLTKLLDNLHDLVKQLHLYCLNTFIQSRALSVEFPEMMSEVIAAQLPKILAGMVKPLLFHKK
Procedure, shortened: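 Receptor homogenates from frozen cell pellets in ice-cold KPO4 buffer (10 mM KPO4, 20 mM molybdate, 1 mM EDTA, 5 mM DTT, protease inhibitors), spun 35 000g 1 h at 4 °C. MR: recombinant baculovirus-expressed rat receptor, 2 nM [3H]aldosterone; PR: T-47D cell protein, 5 nM [3H]progesterone.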

Estrogen receptor = target: T3, Estrogen receptor (Homo sapiens, UniProt P03372); experiment: Binding affinity for human Estrogen receptor alpha
T3 sequence (P03372 whole entry): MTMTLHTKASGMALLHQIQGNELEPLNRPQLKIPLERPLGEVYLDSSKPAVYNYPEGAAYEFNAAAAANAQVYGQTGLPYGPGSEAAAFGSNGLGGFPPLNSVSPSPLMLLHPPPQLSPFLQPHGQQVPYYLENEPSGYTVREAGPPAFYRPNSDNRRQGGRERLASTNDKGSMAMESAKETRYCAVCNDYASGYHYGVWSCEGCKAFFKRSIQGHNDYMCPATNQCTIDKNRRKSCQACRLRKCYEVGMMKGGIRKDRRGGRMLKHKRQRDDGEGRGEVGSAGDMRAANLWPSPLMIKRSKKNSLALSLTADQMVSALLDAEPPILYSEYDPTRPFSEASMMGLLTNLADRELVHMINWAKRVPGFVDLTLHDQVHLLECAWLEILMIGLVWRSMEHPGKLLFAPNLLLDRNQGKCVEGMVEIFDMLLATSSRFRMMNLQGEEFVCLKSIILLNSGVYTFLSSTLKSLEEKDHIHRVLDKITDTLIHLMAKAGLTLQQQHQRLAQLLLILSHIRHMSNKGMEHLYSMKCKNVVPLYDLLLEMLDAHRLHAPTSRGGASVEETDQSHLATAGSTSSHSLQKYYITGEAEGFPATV

[3] = target: Mineralocorticoid receptor (Rattus norvegicus) (UniProt P22199); experiment: Binding affinity for rat mineralocorticoid receptor
Androgen receptor = target: T4, Androgen receptor (Homo sapiens, UniProt P10275); experiment: Binding affinity for human androgen receptor
T4 sequence (P10275 whole entry): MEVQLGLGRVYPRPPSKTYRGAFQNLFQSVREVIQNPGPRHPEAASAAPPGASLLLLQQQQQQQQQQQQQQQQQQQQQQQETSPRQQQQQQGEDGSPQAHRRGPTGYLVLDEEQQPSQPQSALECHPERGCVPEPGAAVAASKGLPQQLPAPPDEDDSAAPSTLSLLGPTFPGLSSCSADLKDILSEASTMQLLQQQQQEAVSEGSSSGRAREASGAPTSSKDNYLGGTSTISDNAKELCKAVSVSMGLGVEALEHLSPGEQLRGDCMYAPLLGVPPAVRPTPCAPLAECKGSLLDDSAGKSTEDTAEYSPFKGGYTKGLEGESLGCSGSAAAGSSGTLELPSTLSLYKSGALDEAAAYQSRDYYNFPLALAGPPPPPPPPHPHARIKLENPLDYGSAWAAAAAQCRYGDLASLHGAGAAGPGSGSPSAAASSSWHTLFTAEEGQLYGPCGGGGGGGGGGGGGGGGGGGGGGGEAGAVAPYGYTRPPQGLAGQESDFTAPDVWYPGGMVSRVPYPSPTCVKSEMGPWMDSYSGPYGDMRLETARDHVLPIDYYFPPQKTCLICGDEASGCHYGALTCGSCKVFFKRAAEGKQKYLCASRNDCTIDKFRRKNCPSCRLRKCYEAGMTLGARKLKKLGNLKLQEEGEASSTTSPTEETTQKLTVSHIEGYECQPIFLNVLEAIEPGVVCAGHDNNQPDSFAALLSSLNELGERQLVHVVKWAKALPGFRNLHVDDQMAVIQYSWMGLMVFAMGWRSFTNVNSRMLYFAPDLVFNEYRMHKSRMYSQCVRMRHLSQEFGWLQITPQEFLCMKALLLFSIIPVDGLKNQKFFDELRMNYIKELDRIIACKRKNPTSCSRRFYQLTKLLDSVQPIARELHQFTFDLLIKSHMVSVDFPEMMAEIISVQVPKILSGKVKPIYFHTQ

Glucocorticoid receptor [4] = target: T1, Glucocorticoid receptor; experiment: Glucocorticoid induced transactivation of human tyrosine amino transferase in HepG2 cells; type: functional, cell-based
Glucocorticoid receptor [5] = target: T1, Glucocorticoid receptor; experiment: Ability to induce human glutamine synthetase in skeletal muscle cells; type: cell-based

Mineralocorticoid receptor (Rattus norvegicus), sequence (P22199 whole entry, looked up): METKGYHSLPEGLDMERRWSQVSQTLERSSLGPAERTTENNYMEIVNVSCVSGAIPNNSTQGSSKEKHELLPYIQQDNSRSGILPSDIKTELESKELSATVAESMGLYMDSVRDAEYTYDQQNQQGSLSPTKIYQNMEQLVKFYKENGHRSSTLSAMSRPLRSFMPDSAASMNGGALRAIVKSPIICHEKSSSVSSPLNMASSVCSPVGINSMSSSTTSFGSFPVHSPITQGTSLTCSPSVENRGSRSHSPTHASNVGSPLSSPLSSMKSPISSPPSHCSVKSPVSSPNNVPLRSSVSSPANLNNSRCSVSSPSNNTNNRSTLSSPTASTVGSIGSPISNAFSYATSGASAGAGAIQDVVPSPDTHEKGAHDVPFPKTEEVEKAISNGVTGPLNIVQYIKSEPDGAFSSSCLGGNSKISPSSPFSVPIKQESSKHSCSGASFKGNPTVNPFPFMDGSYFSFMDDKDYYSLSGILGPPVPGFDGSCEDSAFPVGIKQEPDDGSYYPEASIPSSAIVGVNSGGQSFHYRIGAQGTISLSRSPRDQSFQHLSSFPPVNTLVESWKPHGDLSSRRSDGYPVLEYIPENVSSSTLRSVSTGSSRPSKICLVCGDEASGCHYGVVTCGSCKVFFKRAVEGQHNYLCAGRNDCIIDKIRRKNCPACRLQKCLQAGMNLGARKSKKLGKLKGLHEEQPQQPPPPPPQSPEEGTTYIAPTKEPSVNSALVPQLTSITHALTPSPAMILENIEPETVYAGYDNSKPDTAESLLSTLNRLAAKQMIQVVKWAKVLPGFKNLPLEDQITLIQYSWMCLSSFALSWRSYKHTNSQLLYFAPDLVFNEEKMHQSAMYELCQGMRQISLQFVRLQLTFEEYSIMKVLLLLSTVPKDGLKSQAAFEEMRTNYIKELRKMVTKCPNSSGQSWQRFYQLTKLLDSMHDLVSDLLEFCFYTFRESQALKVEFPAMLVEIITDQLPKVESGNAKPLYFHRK

| Compound | pIC50 (Glucocorticoid receptor [1]) | pEC50 (Glucocorticoid receptor [2]) | pEC50 (Mus musculus) | pIC50 (Progesterone receptor) | pIC50 (Estrogen receptor) | pIC50 [3] | pIC50 (Androgen receptor) | pEC50 (Glucocorticoid receptor [4]) | pEC50 (Glucocorticoid receptor [5]) |
| --- | --- | --- | --- | --- | --- | --- | --- | --- | --- |
| C[C@]12Cc3cnn(-c4ccc(F)cc4)c3C=C1CCC[C@@H]2[C@@H](O)c1cccc(O)c1 | 7.60 | 7.27 | 6.75 |  |  |  |  |  |  |
| CC(C)(C)[C@H](O)[C@H]1CCCC2=Cc3c(cnn3-c3ccc(F)cc3)C[C@@]21C | 7.11 |  |  |  |  |  |  |  |  |
| C[C@]12Cc3cnn(-c4ccc(F)cc4)c3C=C1CCC[C@@H]2[C@@H](O)Cc1ccc(F)cc1 | 8.55 | 8.49 | 8.43 |  |  |  |  | 6.00 | 7.27 |
| C=CC[C@H](O)[C@H]1CCCC2=Cc3c(cnn3-c3ccc(F)cc3)C[C@@]21C | 8.41 | 8.03 | 7.44 |  |  |  |  | 6.18 | 7.18 |
| C[C@]12Cc3cnn(-c4ccc(F)cc4)c3C=C1CCC[C@@H]2[C@@H](O)CCC1CC1 | 8.82 | 8.07 | 7.58 |  |  |  |  | 6.48 | 7.18 |
| C[C@]12Cc3cnn(-c4ccc(F)cc4)c3C=C1CCC[C@@H]2[C@](C)(O)c1ccsc1 | 9.10 | 9.00 | 8.28 |  |  |  |  | 7.45 | 7.85 |
| CC(C)(O)[C@H]1CCCC2=Cc3c(cnn3-c3ccc(F)cc3)C[C@@]21C | 8.72 | 8.52 | 7.82 |  |  |  |  | 7.08 | 6.74 |
| C[C@]12C=CC(=O)C=C1CCC1[C@@H]2[C@@H](O)C[C@@]2(C)[C@H]1CC[C@]2(O)C(=O)CO (single isomer, unassigned) [PREDNISOLONE] |  |  | 8.24 |  |  |  |  |  |  |
| Cc1cc([C@H](O)[C@H]2CCCC3=Cc4c(cnn4-c4ccc(F)cc4)C[C@@]32C)ccc1F | 8.17 | 7.99 | 7.27 |  |  |  |  |  |  |

More lines, main results first:

| pIC50 (Glucocorticoid receptor [1]) | pEC50 (Glucocorticoid receptor [2]) | pEC50 (Mus musculus) | pIC50 (Progesterone receptor) | pIC50 (Estrogen receptor) | pIC50 [3] | pIC50 (Androgen receptor) | Compound | pEC50 (Glucocorticoid receptor [4]) | pEC50 (Glucocorticoid receptor [5]) |
| --- | --- | --- | --- | --- | --- | --- | --- | --- | --- |
| 8.38 | 7.86 | 7.61 |  |  |  |  | C[C@]12Cc3cnn(-c4ccc(F)cc4)c3C=C1CCC[C@@H]2[C@@H](O)Cc1ccccc1 |  |  |
| 8.02 | 7.71 | 7.11 |  |  |  |  | C[C@]12Cc3cnn(-c4ccc(F)cc4)c3C=C1CCC[C@@H]2[C@@H](O)c1ccc(O)cc1 |  |  |
|  |  |  | < 6.00 | < 5.30 | < 5.30 | < 5.30 | C[C@]12Cc3cnn(-c4ccc(F)cc4)c3C=C1CCC[C@@H]2[C@@H](O)c1ccc(F)cc1 |  |  |
| 8.14 | 8.57 | 7.24 |  |  |  |  | C[C@]12Cc3cnn(-c4ccc(F)cc4)c3C=C1CCC[C@@H]2[C@@H](O)c1ccccc1F |  |  |
| 8.05 | 8.72 | 7.22 |  |  |  |  | C[C@]12Cc3cnn(-c4ccc(F)cc4)c3C=C1CCC[C@@H]2[C@@H](O)c1ccc(Cl)cc1 |  |  |
| 8.06 | 7.84 |  |  |  |  |  | C[C@H](O)[C@H]1CCCC2=Cc3c(cnn3-c3ccc(F)cc3)C[C@@]21C |  |  |
| 8.10 | 7.50 | 7.69 |  |  |  |  | COc1cc([C@H](O)[C@H]2CCCC3=Cc4c(cnn4-c4ccc(F)cc4)C[C@@]32C)ccc1F |  |  |
| 8.20 |  | 7.18 |  |  |  |  | COc1ccc(C[C@H](O)[C@H]2CCCC3=Cc4c(cnn4-c4ccc(F)cc4)C[C@@]32C)cc1 |  |  |
| 8.47 | 7.94 | 7.38 |  |  |  |  | Cc1ccc(C[C@H](O)[C@H]2CCCC3=Cc4c(cnn4-c4ccc(F)cc4)C[C@@]32C)cc1 |  |  |
| 7.78 | 7.62 | 7.06 |  |  |  |  | CC(C)(C)c1ccc(C[C@H](O)[C@H]2CCCC3=Cc4c(cnn4-c4ccc(F)cc4)C[C@@]32C)cc1 |  |  |
